Laboratory results taken from ChEMBL document CHEMBL4428023, “1,4-Dihydropyridines Active on the SIRT1/AMPK Pathway Ameliorate Skin Repair and Mitochondrial Function and Exhibit Inhibition of Proliferation in Cancer Cells” (J Med Chem, 2016).
The source made the active and inactive calls. No cut-off for these calls is given here.

How the values were obtained:
C2C12 [1] = test: Activation of AMPK/SIRT1 in mouse C2C12 cells assessed as increase in mitochondrial density at 30 uM after 16 hrs by Mitotracker Green staining-based confocal microscopy; assay type: cell-based
Procedure, shortened: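 Murine C2C12 myoblasts plated on coverslips and grown overnight at 37 °C, 5% CO2. Then switched to serum-free HBSS, pH 7.4, and treated 16 h at 30 µM, alone or with 5 µM compound C or EX-527. Mitotracker Green (200 nM final) added for the last 30 min. Cells fixed in 4% paraformaldehyde, permeabilized and imaged by confocal microscopy, with settings fixed on untreated cells. Plate fluorescence also quantified.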

[2] = molecular target: T1, NAD-dependent protein deacetylase sirtuin-1 (Homo sapiens) (UniProt Q96EB6); test: Activation of full-length GST-tagged recombinant human SIRT1 assessed as enzyme activity obtained without subtraction of intrinsic fluorescence using p53-based untagged peptide as substrate at 50 uM after 30 mins by SIRTainty assay
T1 sequence (whole entry): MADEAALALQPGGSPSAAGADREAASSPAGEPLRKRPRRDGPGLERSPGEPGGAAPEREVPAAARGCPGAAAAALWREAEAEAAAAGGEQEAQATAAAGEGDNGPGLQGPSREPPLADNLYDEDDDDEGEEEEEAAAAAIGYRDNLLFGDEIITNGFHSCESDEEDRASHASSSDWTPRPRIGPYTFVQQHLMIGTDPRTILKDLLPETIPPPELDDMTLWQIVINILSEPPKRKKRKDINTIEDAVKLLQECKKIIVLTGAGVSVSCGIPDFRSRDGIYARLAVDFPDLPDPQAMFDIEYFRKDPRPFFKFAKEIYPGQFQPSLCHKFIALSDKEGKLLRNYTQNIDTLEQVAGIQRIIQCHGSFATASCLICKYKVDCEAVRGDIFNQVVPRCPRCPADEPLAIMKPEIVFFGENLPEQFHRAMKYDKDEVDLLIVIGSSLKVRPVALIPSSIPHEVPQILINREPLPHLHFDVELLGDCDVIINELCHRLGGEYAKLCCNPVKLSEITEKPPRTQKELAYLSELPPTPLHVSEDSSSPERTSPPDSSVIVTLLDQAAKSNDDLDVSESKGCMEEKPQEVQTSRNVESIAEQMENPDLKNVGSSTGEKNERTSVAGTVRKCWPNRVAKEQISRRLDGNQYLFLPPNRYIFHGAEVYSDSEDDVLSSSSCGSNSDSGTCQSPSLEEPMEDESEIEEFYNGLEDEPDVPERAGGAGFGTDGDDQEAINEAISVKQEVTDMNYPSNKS

[3] = molecular target: T1, NAD-dependent protein deacetylase sirtuin-1 (Homo sapiens); test: Activation of full-length GST-tagged recombinant human SIRT1 assessed as enzyme activity obtained with subtraction of intrinsic fluorescence using p53-based untagged peptide as substrate at 50 uM after 30 mins by SIRTainty assay
HaCaT [4] = test: Activation of AMPK/SIRT1 in human HaCaT cells assessed as nitric oxide production up to 50 uM incubated for 1 hr by DAF-2D staining-based fluorescence assay; assay type: cell-based
Procedure, shortened: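 HaCaT keratinocytes in DMEM with 10% FBS; treated 1 h (dose-response at 5, 25, 50 µM; screen at 1 µM), DMSO solvent control. 5 µM DAF-2D added to the medium; cells washed, trypsinized and analysed by flow cytometry. Read-out is % DAF-positive cells relative to DMSO.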

[5] = Antagonist activity at calcium channel in guinea pig smooth muscle assessed as inhibition of calcium-induced contraction in K+-depolarized aortic strips; settings: Cavia porcellus
[6] = molecular target: T1, NAD-dependent protein deacetylase sirtuin-1 (Homo sapiens); settings: HaCaT, 1 uM
Mus musculus [7] = test: Wound healing activity in CD1 mouse assessed as increased wound closure at 1 uM administered topically on wound everyday for 14 days by biopsy punch assay; assay type: functional, organism-based
Procedure, shortened: (§1)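 Male CD1 mice, 8 weeks old, anaesthetized i.p. with medetomidine 1 mg/kg plus ketamine 75 mg/kg, then biopsy-punch wounded. Compound (1 µM) in 20 µL saline applied directly to the wound daily for 14 days; solvent-treated group as control. Epithelial gap and % wound closure followed over time.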

Cavia porcellus [8] = organism: Cavia porcellus; test: Antagonist activity at calcium channel in guinea pig smooth muscle assessed as inhibition of calcium-induced contraction in K+-depolarized aortic strips at 50 uM
Procedure, shortened: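 Guinea-pig isolated aortic strips depolarized with 80 mM K+; read-out is percent inhibition of calcium-induced contraction.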

HaCaT [9] = test: Activation of AMPK/SIRT1 in human HaCaT cells assessed as nitric oxide production incubated for 1 hr by DAF-2D staining-based fluorescence assay; assay type: cell-based
Procedure, shortened: (§2)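 HaCaT keratinocytes grown in DMEM with 10% FBS and antibiotics. Cells treated 1 h (single-point 1 µM; dose-response at 5, 25, 50 µM). 5 µM DAF-2D added to complete medium. Cells then washed in PBS, trypsinized and analysed by flow cytometry for DAF fluorescence (ex 485/em 538 nm). Read-out is % DAF-positive cells relative to DMSO control.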

Mus musculus [10] = test: Wound healing activity in CD1 mouse assessed as decrease in epithelial gap at 1 uM administered topically on wound everyday for 14 days by biopsy punch assay; assay type: functional, organism-based; procedure, shortened: as §1
[11] = molecular target: T1, NAD-dependent protein deacetylase sirtuin-1 (Homo sapiens); test: Activation of SIRT1 in human HaCaT cells assessed as H4K16 deacetylation at 1 uM after 1 hr by Western blotting method; assay type: cell-based
Procedure, shortened: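 HaCaT cells treated 1 h at 1 µM, DMSO as solvent control. Cells lysed in Laemmli buffer and immunoblotted for acetyl-H4K16 (1:1000), with total histone H4 as loading control. Bands quantified by densitometry. At least three independent experiments.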

C2C12 [12] = test: Activation of AMPK/SIRT1 in mouse C2C12 cells assessed as increase in mitochondrial density at 30 uM after 16 hrs by Mitotracker Green staining-based confocal microscopy in presence of EX-527; assay type: cell-based
Procedure, shortened: (§3)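 C2C12 myoblasts plated overnight, then in serum-free HBSS pH 7.4 and treated 16 h at 30 µM, alone or with 5 µM inhibitor (EX-527 or compound C). Mitotracker Green at 200 nM final was added for the last 30 min. Cells were fixed in 4% paraformaldehyde, permeabilized with Triton X-100 and imaged by confocal microscopy with fixed settings. Alternatively, mitochondrial fluorescence was quantified in plates.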

HaCaT [13] = test: Activation of AMPK/SIRT1 in human HaCaT cells assessed as nitric oxide production at 10 uM incubated for 1 hr in presence of compound C by DAF-2D staining-based fluorescence assay; assay type: cell-based
Procedure, shortened: (§4)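 HaCaT cells in DMEM with 10% FBS. DHP (10 µM) given for 1 h alone or together with 10 µM AMPK inhibitor compound C or 10 µM SIRT1 inhibitor EX-527. Intracellular NO read by flow cytometry after loading with 5 µM DAF-2D in medium (ex 485/em 538 nm). Expressed as % DAF-positive cells versus DMSO.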

HaCaT [14] = test: Activation of AMPK/SIRT1 in human HaCaT cells assessed as nitric oxide production at 1 uM incubated for 1 hr by DAF-2D staining-based fluorescence assay; assay type: cell-based; procedure, shortened: as §2
[15] = molecular target: 3',5'-cyclic-AMP phosphodiesterase 4D (Homo sapiens) (UniProt Q08499); test: Inhibition of recombinant human PDE4D assessed as phosphate release using cAMP as substrate at 50 uM after 60 mins by malachite green assay
Procedure, shortened: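 Recombinant human PDE4D (20 mU) in 10 mM Tris-HCl pH 7.4 with cAMP substrate. Compounds at 50 µM in DMSO; rolipram 10 µM as positive control. Incubated 60 min at 37 °C, then phosphate release measured by malachite green absorbance at 620 nm. Mean of three determinations.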

HaCaT [16] = test: Activation of AMPK/SIRT1 in human HaCaT cells assessed as nitric oxide production at 10 uM incubated for 1 hr in presence of EX-527 by DAF-2D staining-based fluorescence assay; assay type: cell-based; procedure, shortened: as §4
C2C12 [17] = test: Activation of AMPK/SIRT1 in mouse C2C12 cells assessed as increase in mitochondrial density at 30 uM after 16 hrs by Mitotracker Green staining-based confocal microscopy in presence of compound C; assay type: cell-based; procedure, shortened: as §3
Cavia porcellus [18] = organism: Cavia porcellus; test: Potency index, ratio of potency for test compound to potency for nifedipine for inhibition of calcium channel in guinea pig ileum longitudinal smooth muscle assessed as inhibition of calcium-induced contraction; assay type: tissue-based
[19] = molecular target: T1, NAD-dependent protein deacetylase sirtuin-1 (Homo sapiens); test: Activation of SIRT1 in […] at 1 uM by fluorimetric assay; assay type: cell-free; settings: HaCaT, TDE = time-dependent effect
A2780 = test: Antiproliferative activity against human A2780 cells assessed as cell viability after 72 hrs by MTT assay; assay type: functional, cell-based; settings: A2780, 72 h
Procedure, shortened: (§5)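 Cells grown in RPMI with 10% fetal calf serum and penicillin, seeded in sextuplicate at 3 × 10^3 cells/well. After 24 h, cells were exposed 72 h to 5–200 µM. Viability was measured by MTT and expressed as treated/untreated × 100. IC50 was calculated from three independent experiments, reported as mean ± SD.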

[20] = molecular target: T1, NAD-dependent protein deacetylase sirtuin-1 (Homo sapiens); test: Activation of SIRT1 in human M14 cells assessed as deacetylation of acetyl-H4K16 after 48 hrs by Western blotting method; assay type: cell-based
Procedure, shortened: (§6)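 M14 melanoma and H1299 lung cancer cells treated 48 h at 5, 10 and 20 µM. Total protein extracts immunoblotted for acetyl-H4K16, with β-actin as loading control. Detection by HRP secondary antibodies and enhanced chemiluminescence. Bands quantified by densitometry.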

LoVo = test: Antiproliferative activity against human LoVo cells assessed as cell viability after 72 hrs by MTT assay; assay type: functional, cell-based; procedure, shortened: as §5
[21] = Antiproliferative activity against human SAN cells assessed as cell viability after 72 hrs by MTT assay; assay type: functional, cell-based; procedure, shortened: as §5
A549 = test: Antiproliferative activity against human A549 cells assessed as cell viability after 72 hrs by MTT assay; assay type: functional, cell-based; settings: A549, 72 h; procedure, shortened: as §5
[22] = molecular target: T1, NAD-dependent protein deacetylase sirtuin-1 (Homo sapiens); test: Activation of SIRT1 in human NCI-H1299 cells assessed as deacetylation of acetyl-H4K16 after 48 hrs by Western blotting method; assay type: cell-based; procedure, shortened: as §6
HT-29 = test: Antiproliferative activity against human HT-29 cells assessed as cell viability after 72 hrs by MTT assay; assay type: functional, cell-based; settings: HT-29, 72 h; procedure, shortened: as §5
NCI-H1299 = test: Antiproliferative activity against human NCI-H1299 cells assessed as cell viability after 72 hrs by MTT assay; assay type: functional, cell-based; settings: NCI-H1299, 72 h; procedure, shortened: as §5
Caov-3 cell line = test: Antiproliferative activity against human Caov3 cells assessed as cell viability after 72 hrs by MTT assay; assay type: functional, cell-based; settings: Caov-3, 72 h; procedure, shortened: as §5
SK-OV-3 = test: Antiproliferative activity against human SKOV3 cells assessed as cell viability after 72 hrs by MTT assay; assay type: functional, cell-based; settings: SK-OV-3, 72 h; procedure, shortened: as §5
HEY = test: Antiproliferative activity against human HEY cells assessed as cell viability after 72 hrs by MTT assay; assay type: functional, cell-based; procedure, shortened: as §5
M14 = test: Antiproliferative activity against human M14 cells assessed as cell viability after 72 hrs by MTT assay; assay type: functional, cell-based; settings: M14, 72 h; procedure, shortened: as §5

Sequence of 3',5'-cyclic-AMP phosphodiesterase 4D (Homo sapiens) (Q08499 whole entry): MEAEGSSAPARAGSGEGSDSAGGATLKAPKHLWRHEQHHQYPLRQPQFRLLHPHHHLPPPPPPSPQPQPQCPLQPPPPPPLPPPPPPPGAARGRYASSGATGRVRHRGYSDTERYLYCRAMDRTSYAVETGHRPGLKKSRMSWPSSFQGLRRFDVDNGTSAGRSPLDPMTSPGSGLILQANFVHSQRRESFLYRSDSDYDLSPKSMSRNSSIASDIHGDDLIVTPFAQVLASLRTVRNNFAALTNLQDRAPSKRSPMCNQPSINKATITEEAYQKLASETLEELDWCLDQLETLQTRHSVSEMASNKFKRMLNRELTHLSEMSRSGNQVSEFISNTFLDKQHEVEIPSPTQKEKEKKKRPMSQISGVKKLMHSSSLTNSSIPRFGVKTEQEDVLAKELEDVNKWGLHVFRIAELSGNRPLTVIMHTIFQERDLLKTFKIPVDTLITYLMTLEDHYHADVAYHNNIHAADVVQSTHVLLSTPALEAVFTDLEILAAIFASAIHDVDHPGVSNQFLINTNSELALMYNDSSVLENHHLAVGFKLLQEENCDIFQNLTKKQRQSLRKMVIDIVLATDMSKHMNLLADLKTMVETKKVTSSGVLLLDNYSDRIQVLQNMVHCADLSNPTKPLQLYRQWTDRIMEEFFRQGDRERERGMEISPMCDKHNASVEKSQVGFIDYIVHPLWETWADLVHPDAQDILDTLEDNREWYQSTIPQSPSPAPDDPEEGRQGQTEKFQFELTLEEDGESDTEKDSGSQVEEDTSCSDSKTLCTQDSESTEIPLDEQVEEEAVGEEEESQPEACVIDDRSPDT

## O=C(O)C1=CN(Cc2ccccc2)C=C(C(=O)O)C1c1ccco1
C2C12 [1]
  Activity: inactive
[2]
  Activity: 41%
[3]
  Activity: 41%

## COC(=O)C1=C(C)NC(C)=C(C(=O)OC)C1c1ccccc1[N+](=O)[O-] [NIFEDIPINE]
HaCaT [4]
  Activity: inactive
[5]
  IC50: 0.009 µM

## CC(NC(=O)c1ccccc1/N=C/c1c(O)ccc2ccccc12)c1ccccc1 (centres undefined)
[6]
  inhibition: Active

## CCOC(=O)C1=CN(Cc2ccccc2)C=C(C(=O)OCC)C1c1ccsc1
Mus musculus [7]
  Activity: Active
Cavia porcellus [8]
  inhibition: 13%
C2C12 [1]
  Activity: Active
HaCaT [9]
  Activity: Dose-dependent effect
Mus musculus [10]
  Activity: Active
[11]
  Activity: Active
C2C12 [12]
  Activity: inactive
[2]
  Activity: 404%
[3]
  Activity: 126%
HaCaT [13]
  Activity: inactive
HaCaT [14]
  Activity: Active
[15]
  inhibition: inactive
HaCaT [16]
  Activity: inactive
C2C12 [17]
  Activity: inactive
Cavia porcellus [18]
  Ratio: 266
[19]
  Activity: Tde

## CCOC(=O)C1=CN(Cc2ccccc2)C=C(C(=O)OCC)C1c1ccc(CN2CCN(C)CC2)cc1
A2780
  IC50: 10 µM
[20]
  Activity: Dose-dependent effect
LoVo
  IC50: 15 µM
[21]
  IC50: 16 µM
A549
  IC50: 20 µM
[22]
  Activity: Dose-dependent effect
HT-29
  IC50: 11 µM
[2]
  Activity: 152%
[3]
  Activity: 68%
NCI-H1299
  IC50: 24 µM
Caov-3 cell line
  IC50: 24 µM
HaCaT [13]
  Activity: inactive
HaCaT [14]
  Activity: Active
SK-OV-3
  IC50: 35 µM
HaCaT [16]
  Activity: inactive
HEY
  IC50: 15 µM
M14
  IC50: 8 µM
